In assay [1] the target is T1, Inhibitor of nuclear factor kappa-B kinase subunit beta (Homo sapiens, UniProt O14920).
T1 sequence (O14920 whole entry): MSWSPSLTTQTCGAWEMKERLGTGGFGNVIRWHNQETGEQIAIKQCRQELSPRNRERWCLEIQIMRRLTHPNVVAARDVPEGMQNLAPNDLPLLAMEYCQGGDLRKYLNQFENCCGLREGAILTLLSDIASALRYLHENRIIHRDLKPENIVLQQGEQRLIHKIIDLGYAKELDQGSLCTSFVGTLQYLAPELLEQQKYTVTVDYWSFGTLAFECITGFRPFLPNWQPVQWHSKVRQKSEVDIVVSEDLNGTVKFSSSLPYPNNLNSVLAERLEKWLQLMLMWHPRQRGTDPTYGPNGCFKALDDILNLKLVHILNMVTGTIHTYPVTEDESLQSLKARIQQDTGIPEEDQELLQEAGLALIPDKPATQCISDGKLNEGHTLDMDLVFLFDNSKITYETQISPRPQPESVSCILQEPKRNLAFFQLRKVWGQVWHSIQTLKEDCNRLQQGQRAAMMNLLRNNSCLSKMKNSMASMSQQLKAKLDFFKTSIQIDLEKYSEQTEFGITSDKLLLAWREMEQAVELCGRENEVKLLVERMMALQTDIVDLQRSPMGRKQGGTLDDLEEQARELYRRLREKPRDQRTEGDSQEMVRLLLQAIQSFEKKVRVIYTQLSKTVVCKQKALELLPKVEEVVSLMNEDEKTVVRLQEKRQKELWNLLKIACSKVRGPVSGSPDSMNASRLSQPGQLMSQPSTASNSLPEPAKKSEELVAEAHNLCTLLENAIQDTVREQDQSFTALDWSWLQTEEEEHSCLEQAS
Nature of the assay: Inhibition of human recombinant IKK2-mediated transfer of [gamma33P]ATP to biotinylated IkappaBalpha after 30 mins by scintillation counting. In a few lines:
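Recombinant human IKK-2 enzyme (46 nM/rxn, 200 ng/rxn). Substrate 5 µM biotinylated IκBα peptide (residues spanning Ser32/Ser36) with 1 µM ATP plus 0.1 µCi [γ-33P]ATP. Buffer 25 mM Hepes pH 7.6 with 1 mM DTT, 2 mM MgCl2, 2 mM MnCl2, 10 mM NaF. Incubated 30 min at 25 °C, stopped with AG1X8 resin in formate buffer pH 3. Supernatant ³³P read by scintillation counting.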

Assay [2] can be described thus: Antiinflammatory activity in human synovial fibroblasts assessed as inhibition of IL-1-beta-stimulated IL8 production treated 1 hr before IL1-beta challenge measured after 18 hrs by ELISA. In kind it is functional. Put shortly:
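Rheumatoid arthritis patient synovial fibroblasts seeded at 1.5 × 10^4 cells/well in DMEM + 15% FBS and left to attach overnight. Medium then changed to DMEM + 1% FBS. Cells pretreated 1 h with increasing compound concentrations (0.2% Me2SO final), then stimulated 18 h with 1 ng/mL IL-1β. Secreted IL-8 measured by ELISA against standard curves (4-parameter logistic). Cytotoxicity checked by Alamar Blue.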
On the technique in general: An ELISA detects its analyte on a solid surface through an enzyme-linked reagent.

Turning to `NC(=O)c1nn(-c2ccc(F)cc2)c2c1CCc1ccc(NC(=O)c3cccnc3N)cc1-2`, the IC50 in assay [1] came to 2320 nM.

Turning to `NC(=O)c1nn(-c2ccc(F)cc2)c2c1CCc1ccc(NC(=O)c3cccnc3N3CCOCC3)cc1-2`, in assay [1], the IC50 is 14200 nM. `C[C@@H]1CN(c2cc(C(=O)Nc3ccc4c(c3)-c3c(c(C(N)=O)nn3-c3ccc(F)cc3)CC4)c(Cl)cn2)CCN1`: the IC50 in assay [1] is 54 nM; in assay [2], 3980 nM. Consider `C[C@H]1CN(c2cc(C(=O)Nc3ccc4c(c3)-c3c(c(C(N)=O)nn3-c3ccc(F)cc3)CC4)c(Cl)cn2)CCN1`, for which the concentration for half-maximal inhibition (IC50) in assay [1] amounted to 51 nM; in assay [2], 1320 nM. For `CN1CCN(c2cc(C(=O)Nc3ccc4c(c3)-c3c(c(C(N)=O)nn3-c3ccc5c(c3)OCO5)CC4)c(Cl)cn2)CC1`, in that order: 33 nM and 630 nM. As for `CNc1ccc(Cl)c(C(=O)Nc2ccc3c(c2)-c2c(c(C(N)=O)nn2-c2ccc4c(c2)OCO4)CC3)n1`, the 50% inhibitory concentration (IC50) in assay [1] turned out to be 477 nM; in assay [2] it was 5740 nM. Take `C[C@@H]1CN(c2cc(C(=O)Nc3ccc4c(c3)-c3c(c(C(N)=O)nn3-c3ccc(F)cc3)CC4)c(Cl)cn2)C[C@H](C)N1C`: the IC50 amounted to 98 nM in assay [1] and 5500 nM in assay [2]. For `NC(=O)c1nn(-c2ccc3c(c2)OCO3)c2c1CCc1ccc(NC(=O)c3cccnc3Cl)cc1-2`, in that order: 34 nM and 5000 nM. Turning to `CN1CCN(c2ncccc2C(=O)Nc2ccc3c(c2)-c2c(c(C(N)=O)nn2-c2ccc(F)cc2)CC3)CC1`, the half-maximal inhibitory concentration (IC50) in assay [1] was determined as 16200 nM. `NC(=O)c1nn(-c2ccc3c(c2)OCO3)c2c1CCc1ccc(NC(=O)c3cccnc3N)cc1-2`: in assay [1], the half-maximal inhibitory concentration (IC50) was determined as 1340 nM. For the molecule `C[C@@H]1CN(c2cc(C(=O)Nc3ccc4c(c3)-c3c(c(C(N)=O)nn3-c3ccc(F)cc3)CC4)c(Cl)cn2)C[C@H](C)N1`, the half-maximal inhibitory concentration (IC50) in assay [1] turned out to be 46 nM; in assay [2] it was 8600 nM.

With `CN1CCN(c2cc(C(=O)Nc3ccc4c(c3)-c3c(c(C(N)=O)nn3-c3ccc(F)cc3)CC4)ccn2)CC1`, the values for the half-maximal inhibitory concentration (IC50) in assay [1] and in assay [2] were 125 nM and > 5000 nM, respectively. For `CN1CCN(c2ccc(Cl)c(C(=O)Nc3ccc4c(c3)-c3c(c(C(N)=O)nn3-c3ccc(F)cc3)CC4)n2)CC1`, in that order: 348 nM and 4830 nM.

As for `C[C@@H]1CN(c2cc(C(=O)Nc3ccc4c(c3)-c3c(c(C(N)=O)nn3-c3ccc(F)cc3)CC4)c(Cl)cn2)CCN1C`, the 50% inhibitory concentration (IC50) in assay [1] was found to be 48 nM; in assay [2] it was 2180 nM. For `NC(=O)c1nn(-c2ccc(F)cc2)c2c1CCc1ccc(NC(=O)c3cc(N4CCOCC4)ncc3Cl)cc1-2`, in that order: 146 nM and 2140 nM. For `NC(=O)c1nn(-c2ccc3c(c2)OCO3)c2c1CCc1ccc(NC(=O)c3cc(N4CCNCC4)ncc3Cl)cc1-2`, in that order: 40 nM and 1860 nM. Turning to `CC(C)N1CCN(c2cc(C(=O)Nc3ccc4c(c3)-c3c(c(C(N)=O)nn3-c3ccc(F)cc3)CC4)c(Cl)cn2)CC1`, the half-maximal inhibitory concentration (IC50) in assay [1] stood at 107 nM; in assay [2] it was 1490 nM.

With `CNc1ncccc1C(=O)Nc1ccc2c(c1)-c1c(c(C(N)=O)nn1-c1ccc(F)cc1)CC2`, the IC50 in assay [1] turned out to be 3210 nM.

For `NC(=O)c1nn(-c2ccc(F)cc2)c2c1CCc1ccc(NC(=O)c3nc(N4CCOCC4)ccc3Cl)cc1-2`, the results for the IC50 in assay [1] and in assay [2] were 1250 nM and 3040 nM, respectively. For `C[C@H]1CN(c2cc(C(=O)Nc3ccc4c(c3)-c3c(c(C(N)=O)nn3-c3ccc(F)cc3)CC4)c(Cl)cn2)CCN1C`, in that order: 45 nM and 1310 nM. For `CN1CCN(c2ccc(Cl)c(C(=O)Nc3ccc4c(c3)-c3c(c(C(N)=O)nn3-c3ccc5c(c3)OCO5)CC4)n2)CC1`, in that order: 297 nM and 4420 nM.

For `CN(C)CCN(C)c1cc(C(=O)Nc2ccc3c(c2)-c2c(c(C(N)=O)nn2-c2ccc(F)cc2)CC3)c(Cl)cn1`, the concentration for half-maximal inhibition (IC50) was determined as 19 nM in assay [1] and 4180 nM in assay [2].

Regarding `NC(=O)c1nn(-c2ccc(F)cc2)c2c1CCc1ccc(NC(=O)c3cc(N4CCCNCC4)ncc3Cl)cc1-2`, the 50% inhibitory concentration (IC50) in assay [1] came out at 27 nM; in assay [2] it was 1940 nM. For `NC(=O)c1nn(-c2ccc3c(c2)OCO3)c2c1CCc1ccc(NC(=O)c3nc(N4CCOCC4)ccc3Cl)cc1-2`, the IC50 in assay [1] was 612 nM; in assay [2], > 100000 nM. Turning to `CNc1ncccc1C(=O)Nc1ccc2c(c1)-c1c(c(C(N)=O)nn1-c1ccc3c(c1)OCO3)CC2`, the IC50 in assay [1] came out at 210 nM; in assay [2], 3370 nM. Turning to `NC(=O)c1nn(-c2ccc3c(c2)OCO3)c2c1CCc1ccc(NC(=O)c3cccnc3N3CCOCC3)cc1-2`, the IC50 in assay [1] was found to be 5910 nM. Take `NC(=O)c1nn(-c2ccc3c(c2)OCO3)c2c1CCc1ccc(NC(=O)c3cc(N4CCOCC4)ncc3Cl)cc1-2`: the IC50 in assay [1] was 90 nM; in assay [2], 849 nM. For the molecule `CN(C)CCNc1cc(C(=O)Nc2ccc3c(c2)-c2c(c(C(N)=O)nn2-c2ccc(F)cc2)CC3)c(Cl)cn1`, the IC50 in assay [1] came to 70 nM; in assay [2], 4720 nM. For the molecule `CN1CCN(c2ncccc2C(=O)Nc2ccc3c(c2)-c2c(c(C(N)=O)nn2-c2ccc4c(c2)OCO4)CC3)CC1`, in assay [1], the half-inhibitory concentration (IC50) is 17300 nM. Take `COCCN1CCN(c2cc(C(=O)Nc3ccc4c(c3)-c3c(c(C(N)=O)nn3-c3ccc(F)cc3)CC4)c(Cl)cn2)CC1`: the IC50 amounted to 59 nM in assay [1] and 1020 nM in assay [2]. For `NC(=O)c1nn(-c2ccc(F)cc2)c2c1CCc1ccc(NC(=O)c3cccnc3Cl)cc1-2`, in that order: 47 nM and 12000 nM. For `NC(=O)c1nn(-c2ccc(F)cc2)c2c1CCc1ccc(NC(=O)c3ccnc(N4CCOCC4)c3)cc1-2`, in that order: 589 nM and > 5000 nM. For `NC(=O)c1nn(-c2ccc(F)cc2)c2c1CCc1ccc(NC(=O)c3cc(N4CCNCC4)ncc3Cl)cc1-2`, in that order: 10 nM and 2470 nM. In the case of `CN1CCCN(c2cc(C(=O)Nc3ccc4c(c3)-c3c(c(C(N)=O)nn3-c3ccc(F)cc3)CC4)c(Cl)cn2)CC1`, the results for the half-maximal inhibitory concentration (IC50) in assay [1] and in assay [2] were 29 nM and 2360 nM, respectively.

Usually IC50 stands for the concentration that inhibits the measured activity by half.
